Laboratory results from ChEMBL document CHEMBL1156763, “1,8-Naphthyridines VIII. Novel 5-aminoimidazo[1,2-a] [1,8]naphthyridine-6-carboxamide and 5-amino[1,2,4]triazolo[4,3-a] [1,8]naphthyridine-6-carboxamide derivatives showing potent analgesic or anti-inflammatory activity, respectively, and completely devoid of acute gastrolesivity” (Eur J Med Chem, 2010).

How the values were obtained:
Rattus norvegicus [1] = experiment: Acute gastrolesivity in Wistar rat assessed as appearance of gastric damage at 200 mg/kg, po after 5 hrs; type: toxicity, organism-based, Stomach; set-up: dose 200 mg/kg, route oral; settings: in vivo
Summary of the method: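 Wistar rats (250–300 g), either sex, fasted overnight; compound suspended in 0.5% methylcellulose, single oral gavage at 200 mg kg^-1 (1 mL 100 g^-1). Stomachs excised 5 h later, fixed in 2% formalin, opened along greater curvature, examined by stereomicroscope by blinded observer. Reported as number of animals with gastric damage over treated animals (eight per group).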

Rattus norvegicus [2] = experiment: Antiinflammatory activity against carrageenan-induced paw edema in Wistar rat assessed as inhibition of hind paw edema at 100 mg/kg, po administered 1 hr prior to carrageenan challenge measured after 3 hrs relative to control; type: functional
Summary of the method: (§1)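 Wistar rats of either sex (250–300 g), fasted overnight, gavaged with compound in 0.5% methylcellulose. 1 h later, 0.1 mL 1% carrageenan injected subcutaneously into the plantar hind paw. Paw volume read by plethysmometer right after injection and 3 h later. Control edema set as 100, % inhibition from swelling difference. Groups of 8–10; Student's t-test.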

Mus musculus [3] = experiment: Analgesic activity in Swiss mouse assessed as inhibition of acetic acid-induced writhing response at 50 mg/kg, po administered 1 hr before acetic acid challenge measured for 30 mins relative to control; type: functional
Summary of the method: (§2)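 Mice of either sex (25–35 g), fasted overnight, dosed by oral gavage with test agent suspended in 0.5% methylcellulose; controls got vehicle alone. Each hind-limb full extension counted as a writhe over 30 min after the noxious agent. % inhibition from treated vs control writhing; groups of 8–10; Student's t-test. Dosing starts at 100 mg/kg, then halved stepwise.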

Rattus norvegicus [4] = experiment: Antiinflammatory activity against carrageenan-induced paw edema in Wistar rat assessed as inhibition of hind paw edema at 12.5 mg/kg, po administered 1 hr prior to carrageenan challenge measured after 3 hrs relative to control; type: functional; summary of the method: as §1
Rattus norvegicus [5] = experiment: Antiinflammatory activity against carrageenan-induced paw edema in Wistar rat assessed as inhibition of hind paw edema at 6.25 mg/kg, po administered 1 hr prior to carrageenan challenge measured after 3 hrs relative to control; type: functional; summary of the method: as §1
Rattus norvegicus [6] = experiment: Antiinflammatory activity against carrageenan-induced paw edema in Wistar rat assessed as inhibition of hind paw edema at 50 mg/kg, po administered 1 hr prior to carrageenan challenge measured after 3 hrs relative to control; type: functional; summary of the method: as §1
Rattus norvegicus [7] = experiment: Antiinflammatory activity against carrageenan-induced paw edema in Wistar rat assessed as inhibition of hind paw edema at 25 mg/kg, po administered 1 hr prior to carrageenan challenge measured after 3 hrs relative to control; type: functional; summary of the method: as §1
Mus musculus [8] = experiment: Analgesic activity in Swiss mouse assessed as inhibition of acetic acid-induced writhing response at 100 mg/kg, po administered 1 hr before acetic acid challenge measured for 30 mins relative to control; type: functional; summary of the method: as §2
Mus musculus [9] = experiment: Sedative activity in Swiss mouse assessed as inhibition of spontaneous locomotor activity at 50 mg/kg, po dose measured for every 5 mins up to 90 mins; type: organism-based; set-up: dose 50 mg/kg, route oral
Summary of the method: (§3)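 Overnight-fasted mice given compound (0.5% methylcellulose) or vehicle by oral gavage, then housed singly in an activity cage. Locomotion auto-recorded in 5-min intervals for 90 min; pulses of the final 30 min scored. % inhibition versus controls; runs between 9.00 and 13.00; groups of 8–10; Student's t-test.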

Mus musculus [10] = experiment: Analgesic activity in Swiss mouse assessed as inhibition of acetic acid-induced writhing response at 25 mg/kg, po administered 1 hr before acetic acid challenge measured for 30 mins relative to control; type: functional; summary of the method: as §2
Mus musculus [11] = experiment: Analgesic activity in Swiss mouse assessed as inhibition of acetic acid-induced writhing response at 12.5 mg/kg, po administered 1 hr before acetic acid challenge measured for 30 mins relative to control; type: functional; summary of the method: as §2
Mus musculus [12] = experiment: Analgesic activity in Swiss mouse assessed as inhibition of acetic acid-induced writhing response at 6.25 mg/kg, po administered 1 hr before acetic acid challenge measured for 30 mins relative to control; type: functional; summary of the method: as §2
Mus musculus [13] = experiment: Analgesic activity in Swiss mouse assessed as inhibition of acetic acid-induced writhing response at 1.6 mg/kg, po administered 1 hr before acetic acid challenge measured for 30 mins relative to control; type: functional
Mus musculus [14] = experiment: Analgesic activity in Swiss mouse assessed as inhibition of acetic acid-induced writhing response at 3.12 mg/kg, po administered 1 hr before acetic acid challenge measured for 30 mins relative to control; type: functional
Mus musculus [15] = experiment: Sedative activity in Swiss mouse assessed as inhibition of spontaneous locomotor activity at 100 mg/kg, po dose measured for every 5 mins up to 90 mins; type: organism-based; set-up: dose 100 mg/kg, route oral; summary of the method: as §3

SMILES	Activity (Rattus norvegicus [1])	inhibition in vivo at 100 mg/kg (Rattus norvegicus [2]) [%]	inhibition in vivo at 50 mg/kg (Mus musculus [3]) [%]	inhibition in vivo at 12.5 mg/kg (Rattus norvegicus [4]) [%]	inhibition in vivo at 6.25 mg/kg (Rattus norvegicus [5]) [%]	inhibition in vivo at 50 mg/kg (Rattus norvegicus [6]) [%]	inhibition in vivo at 25 mg/kg (Rattus norvegicus [7]) [%]	inhibition in vivo at 100 mg/kg (Mus musculus [8]) [%]	inhibition at 50 mg/kg (Mus musculus [9]) [%]	inhibition in vivo at 25 mg/kg (Mus musculus [10]) [%]	inhibition in vivo at 12.5 mg/kg (Mus musculus [11]) [%]	inhibition in vivo at 6.25 mg/kg (Mus musculus [12]) [%]	inhibition in vivo at 1.6 mg/kg (Mus musculus [13]) [%]	inhibition in vivo at 3.12 mg/kg (Mus musculus [14]) [%]	inhibition at 100 mg/kg (Mus musculus [15]) [%]
CCN(CC)C(=O)c1c(N(C)CC)c2cccnc2n2c(C(C)C)nnc12	Non-toxic	71	59	51	42	67	65	81	22	17	–	–	–	–	–
CCN(CC)C(=O)c1c(NC(C)C)c2cccnc2n2c(C(C)C)nnc12	Non-toxic	81	54	68	–	75	75	83	64	33	0	–	–	–	–
CCN(CC)C(=O)c1c(NCC(C)C)c2cccnc2n2c(C(C)C)nnc12	Non-toxic	70	33	50	27	66	61	100	–	–	–	–	–	–	–
CCC(CC)Nc1c(C(=O)N(CC)CC)c2nnc(C(C)C)n2c2ncccc12	Non-toxic	50	75	45	11	47	47	91	84	58	49	36	–	–	–
CCN(CC)C(=O)c1c(N2CCN(C)CC2)c2cccnc2n2c(C(C)C)nnc12	Non-toxic	–	85	–	–	–	–	88	100	90	92	83	39	85	–
CCN1CCN(c2c(C(=O)N(CC)CC)c3ncc(C)n3c3ncccc23)CC1	Non-toxic	10	48	–	–	–	–	83	46	54	0	–	–	–	63
